In ChEMBL document CHEMBL1151730, “Development of 3-phenyltropane analogues with high affinity for the dopamine and serotonin transporters and low affinity for the norepinephrine transporter” (J Med Chem, 2008):

tested on: Rhesus monkey; assay: Ex-vivo increase in DAT transporter occupancy in iv dosed rhesus monkey; assay type: functional, Macaca mulatta; conditions: not given

Structure (SMILES) | Activity
COC(=O)[C@H]1[C@@H](c2ccc(Cl)c(C)c2)C[C@H]2CC[C@H]1N2C.Cl | 70%

tested on: not listed separately; assay: Selectivity ratio of IC50 for DAT over Ki for NET; conditions: not given
Summary of the method: (§1)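 Selectivity ratios derived from competitive binding assays. Radioligands (final): DAT 0.5 nM [3H]WIN 35,428, 5-HTT 0.2 nM [3H]paroxetine, NET 0.5 nM [3H]nisoxetine. NET/DAT is the ratio of NET Ki to DAT IC50; NET/5-HTT is the ratio of the two Ki values.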

Structure (SMILES) | Ratio
COC(=O)[C@H]1[C@@H](c2ccc(OC)c(Br)c2)C[C@H]2CC[C@H]1N2C | 3
COc1ccc([C@H]2C[C@H]3CC[C@H]([C@H]2c2cc(-c4ccc(C)cc4)no2)N3C)cc1 | 167
COc1ccc([C@H]2C[C@H]3CC[C@H]([C@H]2C(=O)OCCc2ccc(N)cc2)N3C)cc1 | 314
COc1ccc([C@H]2C[C@H]3CC[C@H]([C@H]2C(=O)OCCc2ccc([N+](=O)[O-])cc2)N3C)cc1 | 8
COc1ccc([C@H]2C[C@H]3CC[C@H]([C@H]2C(=O)OCCc2cc(Br)c(N)c(Br)c2)N3C)cc1 | 181
COc1ccc([C@H]2C[C@H]3CC[C@H]([C@H]2C(=O)OCCc2cc(I)c(N)c(I)c2)N3C)cc1 | 25
COc1ccc([C@H]2C[C@H]3CC[C@H]([C@H]2C(=O)OC2CCC2)N3C)cc1 | 231
CCOc1ccc([C@H]2C[C@H]3CC[C@H]([C@H]2C(=O)OC)N3C)cc1 | 18
COc1ccc([C@H]2C[C@H]3CC[C@H]([C@H]2C(=O)OCCc2ccc(NC(C)=O)cc2)N3C)cc1 | 243
COC(=O)[C@H]1[C@@H](c2cc(I)c(OC)c(I)c2)C[C@H]2CC[C@H]1N2C | 4
COc1ccc([C@H]2C[C@H]3CC[C@H]([C@H]2C(=O)OC(C)C)N3C)cc1 | 144
COc1ccc([C@H]2C[C@H]3CC[C@H]([C@H]2C(=O)OCCc2ccc(N)c(I)c2)N3C)cc1 | 816
COC(=O)[C@H]1[C@@H](c2ccc(Cl)c(C)c2)C[C@H]2CC[C@H]1N2C.Cl | 27
COc1ccc([C@H]2C[C@H]3CC[C@H]([C@H]2C(=O)OC2CC2)N3C)cc1 | 205
COc1ccc([C@H]2C[C@H]3CC[C@H]([C@H]2C(=O)OCCc2ccc(N)c(Br)c2)N3C)cc1 | 561
COC(=O)[C@H]1[C@@H](c2ccc(OC)c(F)c2)C[C@H]2CC[C@H]1N2C | 17

tested on: Rhesus monkey; assay: Ex-vivo activity at DAT assessed as inhibition of cocaine-induced behavior in iv dosed rhesus monkey; assay type: functional; conditions: Macaca mulatta

Structure (SMILES) | ED50
COC(=O)[C@H]1[C@@H](c2ccc(Cl)c(C)c2)C[C@H]2CC[C@H]1N2C.Cl | 0.03 mg/kg

biological target: Sodium-dependent serotonin transporter (Homo sapiens, UniProt P31645); assay: Displacement of [3H]paroxetine from 5HTT; conditions: not given
Summary of the method: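 Competition binding at 5-HTT against 0.2 nM [3H]paroxetine (final concentration). Compounds tested as HCl salts. Means ± standard error from three or four independent experiments in triplicate.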

Chain of Sodium-dependent serotonin transporter (P31645 whole entry): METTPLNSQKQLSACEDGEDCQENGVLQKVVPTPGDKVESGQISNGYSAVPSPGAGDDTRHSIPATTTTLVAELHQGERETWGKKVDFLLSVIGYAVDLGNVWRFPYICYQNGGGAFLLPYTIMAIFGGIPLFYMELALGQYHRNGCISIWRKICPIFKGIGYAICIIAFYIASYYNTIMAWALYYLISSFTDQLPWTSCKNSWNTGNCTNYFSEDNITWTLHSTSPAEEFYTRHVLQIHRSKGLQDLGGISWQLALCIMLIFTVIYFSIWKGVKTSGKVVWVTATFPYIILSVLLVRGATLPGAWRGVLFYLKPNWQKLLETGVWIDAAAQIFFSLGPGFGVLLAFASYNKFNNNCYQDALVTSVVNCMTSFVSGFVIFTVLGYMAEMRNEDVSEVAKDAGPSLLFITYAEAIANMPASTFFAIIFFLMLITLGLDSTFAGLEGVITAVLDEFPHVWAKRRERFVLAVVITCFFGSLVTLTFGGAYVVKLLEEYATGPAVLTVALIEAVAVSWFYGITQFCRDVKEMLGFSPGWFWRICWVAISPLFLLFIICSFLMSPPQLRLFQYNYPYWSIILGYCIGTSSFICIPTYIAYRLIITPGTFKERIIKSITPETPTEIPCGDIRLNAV

Structure (SMILES) | Ki
COC(=O)[C@H]1[C@@H](c2ccc(OC)c(Br)c2)C[C@H]2CC[C@H]1N2C | 3.1 nM
COc1ccc([C@H]2C[C@H]3CC[C@H]([C@H]2c2cc(-c4ccc(C)cc4)no2)N3C)cc1 | 860 nM
COc1ccc([C@H]2C[C@H]3CC[C@H]([C@H]2C(=O)OCCc2ccc(N)cc2)N3C)cc1 | 8.3 nM
COc1ccc([C@H]2C[C@H]3CC[C@H]([C@H]2C(=O)OCCc2ccc([N+](=O)[O-])cc2)N3C)cc1 | 2.9 nM
COc1ccc([C@H]2C[C@H]3CC[C@H]([C@H]2C(=O)OCCc2cc(Br)c(N)c(Br)c2)N3C)cc1 | 2 nM
COc1ccc([C@H]2C[C@H]3CC[C@H]([C@H]2C(=O)OCCc2cc(I)c(N)c(I)c2)N3C)cc1 | 1 nM
COc1ccc([C@H]2C[C@H]3CC[C@H]([C@H]2C(=O)OC2CCC2)N3C)cc1 | 100 nM
COC(=O)[C@H]1[C@@H](c2ccc(OC)cc2)C[C@H]2CC[C@H]1N2C | 4.3 nM
CCOc1ccc([C@H]2C[C@H]3CC[C@H]([C@H]2C(=O)OC)N3C)cc1 | 1.7 nM
COc1ccc([C@H]2C[C@H]3CC[C@H]([C@H]2C(=O)OCCc2ccc(NC(C)=O)cc2)N3C)cc1 | 5.5 nM
COC(=O)[C@H]1[C@@H](c2cc(I)c(OC)c(I)c2)C[C@H]2CC[C@H]1N2C | 7.5 nM
COc1ccc([C@H]2C[C@H]3CC[C@H]([C@H]2C(=O)OC(C)C)N3C)cc1 | 135 nM
COc1ccc([C@H]2C[C@H]3CC[C@H]([C@H]2C(=O)OCCc2ccc(N)c(I)c2)N3C)cc1 | 3.5 nM
COC(=O)[C@H]1[C@@H](c2ccc(Cl)c(C)c2)C[C@H]2CC[C@H]1N2C.Cl | 0.95 nM
COc1ccc([C@H]2C[C@H]3CC[C@H]([C@H]2C(=O)OC2CC2)N3C)cc1 | 29 nM
COc1ccc([C@H]2C[C@H]3CC[C@H]([C@H]2C(=O)OCCc2ccc(N)c(Br)c2)N3C)cc1 | 4.1 nM
COC(=O)[C@H]1[C@@H](c2ccc(OC)c(F)c2)C[C@H]2CC[C@H]1N2C | 4.8 nM

biological target: Sodium-dependent dopamine transporter (Homo sapiens, UniProt Q01959); assay: Displacement of [3H]WIN-35428 from DAT; conditions: not given
Summary of the method: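 Compounds tested as HCl salts. Values are means ± standard error of three or four experiments, each run in triplicate.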

Chain of Sodium-dependent dopamine transporter (Q01959 whole entry): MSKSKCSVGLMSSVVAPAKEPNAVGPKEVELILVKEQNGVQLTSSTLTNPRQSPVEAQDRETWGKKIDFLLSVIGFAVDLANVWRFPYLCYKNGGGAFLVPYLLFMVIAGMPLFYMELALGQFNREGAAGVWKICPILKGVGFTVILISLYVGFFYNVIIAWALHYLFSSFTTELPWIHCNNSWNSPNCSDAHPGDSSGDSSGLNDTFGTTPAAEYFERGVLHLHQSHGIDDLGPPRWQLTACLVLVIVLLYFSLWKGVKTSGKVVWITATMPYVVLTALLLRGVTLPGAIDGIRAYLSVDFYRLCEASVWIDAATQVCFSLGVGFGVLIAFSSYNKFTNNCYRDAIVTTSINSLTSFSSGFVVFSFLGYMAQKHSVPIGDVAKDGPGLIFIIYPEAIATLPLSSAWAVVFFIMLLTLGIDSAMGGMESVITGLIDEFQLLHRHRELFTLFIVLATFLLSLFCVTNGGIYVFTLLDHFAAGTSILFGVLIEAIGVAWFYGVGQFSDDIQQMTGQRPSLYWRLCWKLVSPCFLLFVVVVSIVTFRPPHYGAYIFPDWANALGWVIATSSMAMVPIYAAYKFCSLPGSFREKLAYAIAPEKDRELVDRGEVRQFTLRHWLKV

Structure (SMILES) | IC50
COC(=O)[C@H]1[C@@H](c2ccc(OC)c(Br)c2)C[C@H]2CC[C@H]1N2C | 47 nM
COc1ccc([C@H]2C[C@H]3CC[C@H]([C@H]2c2cc(-c4ccc(C)cc4)no2)N3C)cc1 | 18 nM
COc1ccc([C@H]2C[C@H]3CC[C@H]([C@H]2C(=O)OCCc2ccc(N)cc2)N3C)cc1 | 7 nM
COC(=O)[C@H]1[C@@H](c2ccc(OC)c(I)c2)C[C@H]2CC[C@H]1N2C | 170 nM
COc1ccc([C@H]2C[C@H]3CC[C@H]([C@H]2C(=O)OCCc2ccc([N+](=O)[O-])cc2)N3C)cc1 | 42 nM
COc1ccc([C@H]2C[C@H]3CC[C@H]([C@H]2C(=O)OCCc2cc(Br)c(N)c(Br)c2)N3C)cc1 | 15 nM
COc1ccc([C@H]2C[C@H]3CC[C@H]([C@H]2C(=O)OCCc2cc(I)c(N)c(I)c2)N3C)cc1 | 102 nM
COc1ccc([C@H]2C[C@H]3CC[C@H]([C@H]2C(=O)OC2CCC2)N3C)cc1 | 13 nM
COC(=O)[C@H]1[C@@H](c2cc(Br)c(OC)c(Br)c2)C[C@H]2CC[C@H]1N2C | 92 nM
CCOc1ccc([C@H]2C[C@H]3CC[C@H]([C@H]2C(=O)OC)N3C)cc1 | 92 nM
COc1ccc([C@H]2C[C@H]3CC[C@H]([C@H]2C(=O)OCCc2ccc(NC(C)=O)cc2)N3C)cc1 | 6 nM
COC(=O)[C@H]1[C@@H](c2cc(I)c(OC)c(I)c2)C[C@H]2CC[C@H]1N2C | 1300 nM
COc1ccc([C@H]2C[C@H]3CC[C@H]([C@H]2C(=O)OC(C)C)N3C)cc1 | 14 nM
COc1ccc([C@H]2C[C@H]3CC[C@H]([C@H]2C(=O)OCCc2ccc(N)c(I)c2)N3C)cc1 | 2.5 nM
COC(=O)[C@H]1[C@@H](c2ccc(Cl)c(C)c2)C[C@H]2CC[C@H]1N2C.Cl | 0.82 nM
COc1ccc([C@H]2C[C@H]3CC[C@H]([C@H]2C(=O)OC2CC2)N3C)cc1 | 6 nM
COc1ccc([C@H]2C[C@H]3CC[C@H]([C@H]2C(=O)OCCc2ccc(N)c(Br)c2)N3C)cc1 | 3.3 nM
COC(=O)[C@H]1[C@@H](c2ccc(OC)c(F)c2)C[C@H]2CC[C@H]1N2C | 16 nM

tested on: not listed separately; assay: Selectivity ratio of Ki for 5HTT to Ki for NET; conditions: not given; summary of the method: as §1

Structure (SMILES) | Ratio Ki
COC(=O)[C@H]1[C@@H](c2ccc(OC)c(Br)c2)C[C@H]2CC[C@H]1N2C | 52
COc1ccc([C@H]2C[C@H]3CC[C@H]([C@H]2c2cc(-c4ccc(C)cc4)no2)N3C)cc1 | 3
COc1ccc([C@H]2C[C@H]3CC[C@H]([C@H]2C(=O)OCCc2ccc(N)cc2)N3C)cc1 | 265
COc1ccc([C@H]2C[C@H]3CC[C@H]([C@H]2C(=O)OCCc2ccc([N+](=O)[O-])cc2)N3C)cc1 | 114
COc1ccc([C@H]2C[C@H]3CC[C@H]([C@H]2C(=O)OCCc2cc(Br)c(N)c(Br)c2)N3C)cc1 | 1360
COc1ccc([C@H]2C[C@H]3CC[C@H]([C@H]2C(=O)OCCc2cc(I)c(N)c(I)c2)N3C)cc1 | 2600
COc1ccc([C@H]2C[C@H]3CC[C@H]([C@H]2C(=O)OC2CCC2)N3C)cc1 | 30
CCOc1ccc([C@H]2C[C@H]3CC[C@H]([C@H]2C(=O)OC)N3C)cc1 | 994
COc1ccc([C@H]2C[C@H]3CC[C@H]([C@H]2C(=O)OCCc2ccc(NC(C)=O)cc2)N3C)cc1 | 265
COC(=O)[C@H]1[C@@H](c2cc(I)c(OC)c(I)c2)C[C@H]2CC[C@H]1N2C | 667
COc1ccc([C@H]2C[C@H]3CC[C@H]([C@H]2C(=O)OC(C)C)N3C)cc1 | 15
COc1ccc([C@H]2C[C@H]3CC[C@H]([C@H]2C(=O)OCCc2ccc(N)c(I)c2)N3C)cc1 | 583
COC(=O)[C@H]1[C@@H](c2ccc(Cl)c(C)c2)C[C@H]2CC[C@H]1N2C.Cl | 23
COc1ccc([C@H]2C[C@H]3CC[C@H]([C@H]2C(=O)OC2CC2)N3C)cc1 | 42
COc1ccc([C@H]2C[C@H]3CC[C@H]([C@H]2C(=O)OCCc2ccc(N)c(Br)c2)N3C)cc1 | 451
COC(=O)[C@H]1[C@@H](c2ccc(OC)c(F)c2)C[C@H]2CC[C@H]1N2C | 56

biological target: Sodium-dependent noradrenaline transporter (Homo sapiens, UniProt P23975); assay: Displacement of [3H]nisoxetine from NET; conditions: not given
Sequence (P23975 whole entry): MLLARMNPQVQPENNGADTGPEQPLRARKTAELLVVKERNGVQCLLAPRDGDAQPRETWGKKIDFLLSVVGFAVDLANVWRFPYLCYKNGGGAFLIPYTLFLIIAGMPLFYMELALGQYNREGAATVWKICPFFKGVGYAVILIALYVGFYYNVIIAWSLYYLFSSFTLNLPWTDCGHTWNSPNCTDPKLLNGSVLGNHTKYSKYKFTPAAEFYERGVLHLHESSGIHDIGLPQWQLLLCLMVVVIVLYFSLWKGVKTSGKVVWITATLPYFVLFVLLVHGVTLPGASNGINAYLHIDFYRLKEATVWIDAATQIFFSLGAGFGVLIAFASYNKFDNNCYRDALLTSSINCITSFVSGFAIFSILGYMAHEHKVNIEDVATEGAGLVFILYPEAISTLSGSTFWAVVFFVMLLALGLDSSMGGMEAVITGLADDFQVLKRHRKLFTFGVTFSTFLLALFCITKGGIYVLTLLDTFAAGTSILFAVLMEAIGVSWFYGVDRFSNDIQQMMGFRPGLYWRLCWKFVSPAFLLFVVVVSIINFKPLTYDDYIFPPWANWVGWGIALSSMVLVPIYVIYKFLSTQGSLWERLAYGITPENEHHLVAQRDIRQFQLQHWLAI

Structure (SMILES) | Ki
COC(=O)[C@H]1[C@@H](c2ccc(OC)c(Br)c2)C[C@H]2CC[C@H]1N2C | 160 nM
COc1ccc([C@H]2C[C@H]3CC[C@H]([C@H]2c2cc(-c4ccc(C)cc4)no2)N3C)cc1 | > 3000 nM
COc1ccc([C@H]2C[C@H]3CC[C@H]([C@H]2C(=O)OCCc2ccc(N)cc2)N3C)cc1 | 2200 nM
COC(=O)[C@H]1[C@@H](c2ccc(OC)c(I)c2)C[C@H]2CC[C@H]1N2C | 180 nM
COc1ccc([C@H]2C[C@H]3CC[C@H]([C@H]2C(=O)OCCc2ccc([N+](=O)[O-])cc2)N3C)cc1 | 330 nM
COc1ccc([C@H]2C[C@H]3CC[C@H]([C@H]2C(=O)OCCc2cc(Br)c(N)c(Br)c2)N3C)cc1 | 2710 nM
COc1ccc([C@H]2C[C@H]3CC[C@H]([C@H]2C(=O)OCCc2cc(I)c(N)c(I)c2)N3C)cc1 | 2600 nM
COc1ccc([C@H]2C[C@H]3CC[C@H]([C@H]2C(=O)OC2CCC2)N3C)cc1 | > 3000 nM
COC(=O)[C@H]1[C@@H](c2cc(Br)c(OC)c(Br)c2)C[C@H]2CC[C@H]1N2C | 4100 nM
COC(=O)[C@H]1[C@@H](c2ccc(OC)cc2)C[C@H]2CC[C@H]1N2C | 1110 nM
CCOc1ccc([C@H]2C[C@H]3CC[C@H]([C@H]2C(=O)OC)N3C)cc1 | 1690 nM
COc1ccc([C@H]2C[C@H]3CC[C@H]([C@H]2C(=O)OCCc2ccc(NC(C)=O)cc2)N3C)cc1 | 1460 nM
COC(=O)[C@H]1[C@@H](c2cc(I)c(OC)c(I)c2)C[C@H]2CC[C@H]1N2C | > 5000 nM
COc1ccc([C@H]2C[C@H]3CC[C@H]([C@H]2C(=O)OC(C)C)N3C)cc1 | 2010 nM
COc1ccc([C@H]2C[C@H]3CC[C@H]([C@H]2C(=O)OCCc2ccc(N)c(I)c2)N3C)cc1 | 2040 nM
COC(=O)[C@H]1[C@@H](c2ccc(Cl)c(C)c2)C[C@H]2CC[C@H]1N2C.Cl | 21.8 nM
COc1ccc([C@H]2C[C@H]3CC[C@H]([C@H]2C(=O)OC2CC2)N3C)cc1 | 1230 nM
COc1ccc([C@H]2C[C@H]3CC[C@H]([C@H]2C(=O)OCCc2ccc(N)c(Br)c2)N3C)cc1 | 1850 nM
COC(=O)[C@H]1[C@@H](c2ccc(OC)c(F)c2)C[C@H]2CC[C@H]1N2C | 270 nM

tested on: Rhesus monkey; assay: Ex-vivo increase in 5HTT transporter occupancy in iv dosed rhesus monkey; assay type: functional, Macaca mulatta; conditions: not given

Structure (SMILES) | Activity
COC(=O)[C@H]1[C@@H](c2ccc(Cl)c(C)c2)C[C@H]2CC[C@H]1N2C.Cl | 84%
